Test results taken from ChEMBL document CHEMBL4513216, “Probing the Open Global Health Chemical Diversity Library for Multistage-Active Starting Points for Next-Generation Antimalarials” (ACS Infect Dis, 2020).

experiment: Toxicity liver stage against HepG2, at 10uM; type: cell-based; set-up: test concentration 10 uM, cell line HepG2-A16-CD81EGFP; details: human, HepG2-A16-CD81EGFP cells; read-out: INHIBITION
Summary of the method: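 Uninfected HepG2-A16-CD81EGFP cells, 3 × 10^3 per well, 1536-well, plated on prespotted compound at 10 μM final, parasite-free screening media added to match infected plates; puromycin 10 μM positive, DMSO 0.5% negative; run in parallel with 48 h PbLuc assay at 37 °C, 5% CO2; viability by CellTiter-Glo luminescence, normalized to controls.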

Question: For `c1cnnc(N2CCCC(NCc3nnc(-c4ccco4)o3)C2)c1` (configuration not stated), which cytotoxicity at 10 µM is on record?
Answer: -0.986%

Question: With `Cc1cnccc1N1CCN(c2nccc(CCC(F)(F)F)n2)CC1` as the compound, how does the cytotoxicity at 10 µM read?
Answer: 4.91%

Question: With `COc1ccc2c(c1)nc1n2[C@@H](CNCc2ncccc2C)COC1` as the compound, how does the cytotoxicity at 10 µM read?
Answer: 3.1%

Question: Which cytotoxicity at 10 µM does the source give for `CCc1ocnc1C(=O)Nc1ccc2ccn(CCN(C)C)c2c1` here?
Answer: 4.81%

Question: Which cytotoxicity at 10 µM does the source give for `CN1CCC2(CC1)CN(CC1CC1)CC21CCNC1=O` (configuration not stated) here?
Answer: 2.02%

Question: Which cytotoxicity at 10 µM does the source give for `Cc1ccc(C)c2c(O)cc(CNCCNC(=O)C(C)C)nc12` here?
Answer: -8.14%

Question: With `Cc1ccc(CNC(=O)c2ccc(S(=O)(=O)N3C[C@H]4C[C@@H]3CN4)cc2)o1` as the compound, how does the cytotoxicity at 10 µM read?
Answer: -7.2%

Question: For `CCN(Cc1cccc(C)c1)Cn1nc(C)c2c(C)onc2c1=O`, which cytotoxicity at 10 µM is on record?
Answer: -1.03%

Question: With `CCCn1ncc(C(=O)N2CCC(N3CCCCC3)CC2)c1C` as the compound, how does the cytotoxicity at 10 µM read?
Answer: -143%

Question: For `COCCNC(=O)c1ccc2c(=O)n3c(nc2c1)CCCC3`, which cytotoxicity at 10 µM is on record?
Answer: 10%

Question: For `COC(=O)c1cc(CN2CCC(c3noc(C)n3)CC2)c(C)s1`, which cytotoxicity at 10 µM is on record?
Answer: -7.12%

Question: Which cytotoxicity at 10 µM does the source give for `O=S(=O)(c1cn[nH]c1)N1CCCC1c1cc[nH]n1` (configuration not stated) here?
Answer: -23%

Question: For `CC(C)CNC(=O)[C@H]1C[C@H]2CN(C(=O)Nc3ccc(F)cc3)C[C@@H]1O2`, which cytotoxicity at 10 µM is on record?
Answer: 0.428%

Question: Which cytotoxicity at 10 µM does the source give for `CN(C)[C@@H]1CO[C@H](CNC(=O)Nc2ccccc2)[C@H]1O` here?
Answer: -0.713%

Question: For `COCCOC1CCN(C(C(=O)O)c2c(Cl)cccc2OC)CC1` (configuration not stated), which cytotoxicity at 10 µM is on record?
Answer: 6.15%

Question: With `O=C(NCc1ccccn1)NCC(c1ccco1)N1CCCCC1` (configuration not stated) as the compound, how does the cytotoxicity at 10 µM read?
Answer: -2.93%

Question: Which cytotoxicity at 10 µM does the source give for `CCn1c(CN(C)C)nnc1C1CCN(Cc2ccccc2)CC1` here?
Answer: -11.6%

Question: Which cytotoxicity at 10 µM does the source give for `Cc1noc(C)c1CS(=O)(=O)CC(=O)N1CCc2sccc2C1` here?
Answer: -17%

Question: Which cytotoxicity at 10 µM does the source give for `O=C(c1cocn1)N1C[C@@H]2COC[C@]2(COc2cccnc2)C1` here?
Answer: -107%

Question: For `O=C(CSCCN1CCOCC1)N1CCc2ccccc2C1`, which cytotoxicity at 10 µM is on record?
Answer: -6.58%

Question: For `Cc1nc(N2CCCC2)ncc1-c1cc(O)nc(NCC2CCCO2)n1` (configuration not stated), which cytotoxicity at 10 µM is on record?
Answer: 0.723%

Question: For `COC(=O)COc1nc(C(C)C)no1`, which cytotoxicity at 10 µM is on record?
Answer: -6.22%

Question: Which cytotoxicity at 10 µM does the source give for `CC(=O)NCC1CCN(C(=O)c2ccc(Sc3ccccn3)cc2)CC1` here?
Answer: 9.15%

Question: With `Cc1ccccc1CSc1ncc(Br)c(C(=O)O)n1` as the compound, how does the cytotoxicity at 10 µM read?
Answer: 6.99%

Question: For `Cn1nnnc1SCC1COc2ccccc2O1` (configuration not stated), which cytotoxicity at 10 µM is on record?
Answer: -1.94%

Question: With `Nc1cc(-c2c[nH]nc2C2CCCCN2C(=O)C2CCCC2)ccn1` (configuration not stated) as the compound, how does the cytotoxicity at 10 µM read?
Answer: 12%

Question: For `O=C(Cc1cccs1)NC1CCN(c2cccc(F)c2)CC1`, which cytotoxicity at 10 µM is on record?
Answer: -24.2%

Question: For `O=C(O)C1(Cc2cc(-c3ccc(F)cc3)no2)CCOCC1`, which cytotoxicity at 10 µM is on record?
Answer: -20.8%

Question: Which cytotoxicity at 10 µM does the source give for `Cc1cnn(CC2CCCN2C(=O)CCc2cscn2)c1` (configuration not stated) here?
Answer: -11.9%

Question: Which cytotoxicity at 10 µM does the source give for `O=C(C[C@@H]1COC[C@H]2CN(CC3CC3)C[C@@H]12)NCc1cccnc1` here?
Answer: 9.21%

Question: Which cytotoxicity at 10 µM does the source give for `CC(C)N1CCCC(Cc2nccnc2Cl)CC1` (configuration not stated) here?
Answer: -3.97%

Question: For `COC[C@]1(O)CCN(Cc2c[nH]c(CC3CCCC3)n2)CC1(C)C`, which cytotoxicity at 10 µM is on record?
Answer: 17.7%

Question: With `CC(=O)Nc1cccc([C@H]2C[C@@H](NC(C)=O)CCO2)c1` as the compound, how does the cytotoxicity at 10 µM read?
Answer: -0.825%

Question: Which cytotoxicity at 10 µM does the source give for `O=C1OCCN1CCNCC1(O)CCCN(CCC2CCCCC2)C1=O` (configuration not stated) here?
Answer: -0.615%

Question: Which cytotoxicity at 10 µM does the source give for `CCCc1n[nH]cc1C(=O)N1CCCC(c2nccn2CC2CC2)C1` (configuration not stated) here?
Answer: 1.1%

Question: Which cytotoxicity at 10 µM does the source give for `COc1cc2nc(NCc3cc(C)on3)nc(N)c2cc1OC` here?
Answer: -3.34%

Question: Which cytotoxicity at 10 µM does the source give for `COc1cc(CNC(C)Cn2ccnc2)cc2c1OCCO2` (configuration not stated) here?
Answer: -94.1%

Question: With `Cc1ccc(CN2CC[C@@H](O)[C@@H]2Cc2ccccc2)o1` as the compound, how does the cytotoxicity at 10 µM read?
Answer: 1.73%

Question: Which cytotoxicity at 10 µM does the source give for `CN1CCN(CC(=O)NCc2ccco2)Cc2ccccc21` here?
Answer: -3.81%

Question: For `Fc1ccc(OCc2nnc([C@H]3CCN(Cc4ccccn4)C3)o2)cc1`, which cytotoxicity at 10 µM is on record?
Answer: 0.413%

Question: Which cytotoxicity at 10 µM does the source give for `CCC(C)(C)NC(=O)c1ccc(-c2ccco2)[nH]c1=O` here?
Answer: -15.6%

Question: For `Cc1cccc(NC(=O)CCC(=O)NCC(=O)c2ccccc2F)c1`, which cytotoxicity at 10 µM is on record?
Answer: -6.56%

Question: Which cytotoxicity at 10 µM does the source give for `O=C(c1cccc2ncccc12)N1CCCN(c2cccnn2)CC1` here?
Answer: -2.08%

Question: With `O=C(c1ccc2[nH]ccc2c1)N1Cc2nc(CN3CCCCC3)oc2C1` as the compound, how does the cytotoxicity at 10 µM read?
Answer: 9.58%

Question: For `CCOCCCC(=O)N1CCCC1c1nc(-c2ccccc2F)c[nH]1` (configuration not stated), which cytotoxicity at 10 µM is on record?
Answer: 12.5%

Question: For `CN(C)c1cc2c(nn1)CCN(C(=O)Cc1ccc3c(c1)CCO3)C2`, which cytotoxicity at 10 µM is on record?
Answer: 5.71%

Question: With `OCC1(CC2CC2)CCCN(Cc2ccc(C(F)(F)F)nc2)C1` (configuration not stated) as the compound, how does the cytotoxicity at 10 µM read?
Answer: -5.96%

Question: Which cytotoxicity at 10 µM does the source give for `Cc1cccc(OCCC(=O)N2CCCN(CC(N)=O)CC2)c1C` here?
Answer: -7.28%

Question: Which cytotoxicity at 10 µM does the source give for `CCC(C(=O)N(Cc1ccccc1OC)C1CC1)n1cccn1` (configuration not stated) here?
Answer: -44%

Question: With `COc1cc(NC(=O)N2CCCC2c2ccco2)cc(OC)c1` (configuration not stated) as the compound, how does the cytotoxicity at 10 µM read?
Answer: 4.65%

Question: Which cytotoxicity at 10 µM does the source give for `Cc1cc(CN2CCN(C(=O)NC(C)c3cccnc3)CC2)on1` (configuration not stated) here?
Answer: -7.93%

Question: For `O=C1CC(NS(=O)(=O)c2ccc3ccccc3c2)CN1` (configuration not stated), which cytotoxicity at 10 µM is on record?
Answer: 3.94%

Question: With `CC(=O)N1CCCC2(CCC(=O)N2Cc2cccnc2)C1` (configuration not stated) as the compound, how does the cytotoxicity at 10 µM read?
Answer: 7.59%

Question: Which cytotoxicity at 10 µM does the source give for `CS(=O)(=O)c1cccc(C(=O)NCCCN2CCc3ccccc3C2)c1` here?
Answer: -12.1%

Question: For `COc1c(CNC2CCOc3c(Cl)cccc32)c(C(C)C)nn1C` (configuration not stated), which cytotoxicity at 10 µM is on record?
Answer: 2.25%

Question: With `Fc1cnc(N2CC3(CCN(Cc4ccsc4)C3)C2)nc1` as the compound, how does the cytotoxicity at 10 µM read?
Answer: -84.4%

Question: Which cytotoxicity at 10 µM does the source give for `O=C(C1CCCO1)N1CCc2nnc(Cn3cccc3)n2CC1` (configuration not stated) here?
Answer: 13.9%

Question: Which cytotoxicity at 10 µM does the source give for `Cc1ccc(C2COCCN2C(=O)c2ccc(F)c(F)c2)o1` (configuration not stated) here?
Answer: 4.96%

Question: For `CC(C)CN1CCC(C(=O)NCCNC(=O)c2ccccc2)CC1`, which cytotoxicity at 10 µM is on record?
Answer: 1.22%

Question: For `CC(=O)c1ccc(C(=O)Nc2ccnc(N(C)C)n2)cc1`, which cytotoxicity at 10 µM is on record?
Answer: 2.49%

Question: With `Cc1ccc(F)c(OC2(C(=O)O)CCN(C(=O)c3ccncc3)CC2)c1` as the compound, how does the cytotoxicity at 10 µM read?
Answer: 5.03%

Question: Which cytotoxicity at 10 µM does the source give for `CCc1nnc2n1CCN(C(=O)CN(CC)CC)C2` here?
Answer: -3.14%

Question: For `Cc1nc(NC(=O)c2c(-n3cnnn3)sc(C)c2C)sc1C`, which cytotoxicity at 10 µM is on record?
Answer: 2.13%

Question: With `CCOc1ncccc1CNC(=O)c1cccc(C)n1` as the compound, how does the cytotoxicity at 10 µM read?
Answer: -2.42%

Question: For `CC(C)(CO)Nc1ccc(-c2nc(-c3ccccc3F)no2)cn1`, which cytotoxicity at 10 µM is on record?
Answer: 9.62%

Question: Which cytotoxicity at 10 µM does the source give for `Cc1cc(NC(=O)CN2CCn3c(nnc3C(C)C)C2)on1` here?
Answer: 5.05%

Question: For `O=C(c1csnn1)N1CCCC(n2cncn2)C1` (configuration not stated), which cytotoxicity at 10 µM is on record?
Answer: 5.81%

Question: Which cytotoxicity at 10 µM does the source give for `CC(NC(=O)c1ccc(C(N)=O)cc1)c1cccc(N2CCOC2=O)c1` (configuration not stated) here?
Answer: -2.83%

Question: Which cytotoxicity at 10 µM does the source give for `CN(Cc1ncc[nH]1)S(=O)(=O)c1cccc(C(=O)N2CCOCC2)c1` here?
Answer: -9.5%

Question: For `O=C1CC2(CCN(CCO)CC2)CN1Cc1cc(F)cc(F)c1`, which cytotoxicity at 10 µM is on record?
Answer: -15.7%

Question: With `CN1CCN(C2CCN(C(=O)CCC3CCCC3)CC2)CC1` as the compound, how does the cytotoxicity at 10 µM read?
Answer: 6.35%

Question: For `CCC(C(=O)NCc1csc(-c2ncccn2)n1)n1cccn1` (configuration not stated), which cytotoxicity at 10 µM is on record?
Answer: -5.79%

Question: For `CC(NCC1(N(C)C)CCOCC1)c1ccc(Cl)cc1` (configuration not stated), which cytotoxicity at 10 µM is on record?
Answer: -3.19%

Question: For `Cn1ccc(C(=O)N2CCOC(c3ccc(C(N)=O)cn3)C2)n1` (configuration not stated), which cytotoxicity at 10 µM is on record?
Answer: -20%

Question: Which cytotoxicity at 10 µM does the source give for `CC(=O)N1N=C(c2ccccc2)OC1C(=O)NCC(=O)OC(C)(C)C` (configuration not stated) here?
Answer: -0.376%

Question: Which cytotoxicity at 10 µM does the source give for `CN(Cc1cccnc1)C[C@@H]1OC[C@H]2CN(C(=O)C3CC3)CC[C@H]21` here?
Answer: -136%

Question: With `CCOc1ccc(CNCCCn2ccnc2)cc1Cl` as the compound, how does the cytotoxicity at 10 µM read?
Answer: -9.51%

Question: With `CN(CCNC(=O)Nc1nccs1)Cc1ccc(F)cc1` as the compound, how does the cytotoxicity at 10 µM read?
Answer: -1.32%

Question: With `CC(Nc1c(F)cc(C#N)cc1F)c1cccc(S(N)(=O)=O)c1` (configuration not stated) as the compound, how does the cytotoxicity at 10 µM read?
Answer: -4.34%

Question: With `CN1CC(Oc2ccccc2)=NC(SCC(=O)Nc2ccc(Cl)cc2)=N1` as the compound, how does the cytotoxicity at 10 µM read?
Answer: -10.2%

Question: Which cytotoxicity at 10 µM does the source give for `CC(=O)N1CCC(N[C@@H]2CO[C@H](CNC(=O)c3cccs3)[C@H]2O)CC1` here?
Answer: 1.96%

Question: Which cytotoxicity at 10 µM does the source give for `NCC1CCC(C(NC(=O)c2ccccc2)c2ccccn2)CC1` (configuration not stated) here?
Answer: 0%
